ChEMBL document CHEMBL5236662, “Synthesis and biological evaluation of tert-butyl ester and ethyl ester prodrugs of L-γ-methyleneglutamic acid amides for cancer” (Bioorg Med Chem, 2023)

Key:
[1] = Antiproliferative activity against human WSU-HN31 cells assessed as inhibition of cell growth incubated for 72 hrs by CCK-8 assay; assay type: functional, cell-based; conditions: WSU-HN31, 72 h
Summary of the method: (§1)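 Radiotherapy-resistant HNSCC lines were used: HN30 from pharynx SCC and HN31 from a lymph-node metastasis of the same patient. Cells in RPMI 1640 with 10% FBS were seeded at 3,000 per well and treated 24 h later with 10–300 μM (5 levels) for 24 or 72 h, with cisplatin as control. CCK-8 was read at OD450 after 2 h. Data are % survival, n = 3 independent experiments.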

[2] = (§2) Cytotoxicity against human MCF-10A cells assessed as inhibition of cell growth incubated for 24 hrs by Hoechst 33342/propidium iodide staining based fluorescence analysis; assay type: toxicity; conditions: human, MCF-10A cells
[3] = Cmax in CD-1 mouse liver at 2.5 mg/kg, ip measured for 24 hrs by LC-MS/MS analysis; assay type: ADME, organism-based; parameters: time 24 hrs, dose 2.5 mg/kg, route ip; conditions: in vivo
Summary of the method: (§3)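 Male CD1 mice (25–30 g), fasted ~4 h, given 2.5 mg/kg ip in 5% DMSO/95% normal saline. Brain, liver and kidney were taken at pre-dose, 0.5, 2, 4 and 24 h and homogenized in 5 volumes PBS. Homogenates got tolbutamide internal standard and acetonitrile protein precipitation. UPLC-MS/MS used MRM. Parameters came from noncompartmental analysis.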

[4] = Cmax in CD-1 mouse plasma at 2.5 mg/kg, iv measured for 24 hrs by LC-MS/MS analysis; assay type: ADME, organism-based; parameters: time 24 hrs, dose 2.5 mg/kg, route iv; conditions: in vivo
Summary of the method: (§4)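 Fasted (~4 h) male CD1 mice, n = 24 per route, received 2.5 mg/kg iv or ip in 5% DMSO/95% normal saline. Blood was drawn into K2EDTA at pre-dose, 0.083, 0.5, 1, 2, 4, 8 and 24 h, and plasma was separated. Samples were precipitated with acetonitrile, with tolbutamide as internal standard, then quantified by UPLC-MS/MS (MRM). Parameters came from noncompartmental analysis.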

[5] = test system: BNC3; assay: Antiproliferative activity against human BNC3 cells assessed as suppression of cell growth incubated for 24 to 72 hrs by CCK-8 assay; assay type: functional, cell-based; conditions: dose 10-300 µM, time 24-72 hrs
Summary of the method: (§5)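 Primary patient-derived glioblastoma lines were grown in RPMI 1640 with 10% FBS. Cells were seeded at 3,000 per well and dosed 24 h later at 10, 50, 100, 200 and 300 μM for 24 or 72 h, with BiCNU as control. CCK-8 was added and OD450 read after 2 h at 37 °C. Data are % cell survival, from 3 independent replicates.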

[6] = Cmax in CD-1 mouse plasma at 2.5 mg/kg, ip measured for 24 hrs by LC-MS/MS analysis; assay type: ADME, organism-based; parameters: dose 2.5 mg/kg, time 24 hrs, route ip; conditions: in vivo; summary of the method: as §4
[7] = AUC (0 to infinity) in CD-1 mouse kidney at 2.5 mg/kg, ip measured for 24 hrs by LC-MS/MS analysis; assay type: ADME, organism-based; parameters: time 24 hrs, dose 2.5 mg/kg, route ip; conditions: in vivo; summary of the method: as §3
[8] = Tmax in CD-1 mouse brain at 2.5 mg/kg, ip measured for 24 hrs by LC-MS/MS analysis; assay type: ADME, organism-based; conditions: in vivo; summary of the method: as §3
[9] = Cmax in CD-1 mouse kidney at 2.5 mg/kg, ip measured for 24 hrs by LC-MS/MS analysis; assay type: ADME, organism-based; parameters: dose 2.5 mg/kg, time 24 hrs, route ip; conditions: in vivo; summary of the method: as §3
[10] = AUC (0 to infinity) in CD-1 mouse plasma at 2.5 mg/kg, ip measured for 24 hrs by LC-MS/MS analysis; assay type: ADME, organism-based; parameters: dose 2.5 mg/kg, time 24 hrs, route ip; summary of the method: as §4
[11] = AUC (0 to infinity) in CD-1 mouse plasma at 2.5 mg/kg, iv measured for 24 hrs by LC-MS/MS analysis; assay type: ADME, organism-based; parameters: dose 2.5 mg/kg, time 24 hrs, route iv; summary of the method: as §4
[12] = Apparent half life in CD-1 mouse plasma at 2.5 mg/kg, ip measured for 24 hrs by LC-MS/MS analysis; assay type: ADME, organism-based; conditions: in vivo; summary of the method: as §4
[13] = test system: BNC6; assay: Antiproliferative activity against human BNC6 cells assessed as suppression of cell growth incubated for 24 to 72 hrs by CCK-8 assay; assay type: functional, cell-based; conditions: dose 10-300 µM, time 24-72 hrs; summary of the method: as §5
[14] = Antiproliferative activity against human BNC6 cells assessed as inhibition of cell growth incubated for 72 hrs by CCK-8 assay; assay type: functional, cell-based; conditions: BNC6, 72 h; summary of the method: as §5
[15] = Tmax in CD-1 mouse plasma at 2.5 mg/kg, iv measured for 24 hrs by LC-MS/MS analysis; assay type: ADME, organism-based; conditions: in vivo; summary of the method: as §4
[16] = Tmax in CD-1 mouse liver at 2.5 mg/kg, ip measured for 24 hrs by LC-MS/MS analysis; assay type: ADME, organism-based; conditions: in vivo; summary of the method: as §3
[17] = AUC (0 to infinity) in CD-1 mouse brain at 2.5 mg/kg, ip measured for 24 hrs by LC-MS/MS analysis; assay type: ADME, organism-based; parameters: dose 2.5 mg/kg, time 24 hrs, route ip; conditions: in vivo; summary of the method: as §3
[18] = Tmax in CD-1 mouse kidney at 2.5 mg/kg, ip measured for 24 hrs by LC-MS/MS analysis; assay type: ADME, organism-based; conditions: in vivo; summary of the method: as §3
[19] = Tmax in CD-1 mouse plasma at 2.5 mg/kg, ip measured for 24 hrs by LC-MS/MS analysis; assay type: ADME, organism-based; conditions: in vivo; summary of the method: as §4
[20] = Apparent half life in CD-1 mouse liver at 2.5 mg/kg, ip measured for 24 hrs by LC-MS/MS analysis; assay type: ADME, organism-based; conditions: in vivo; summary of the method: as §3
[21] = Apparent half life in CD-1 mouse kidney at 2.5 mg/kg, ip measured for 24 hrs by LC-MS/MS analysis; assay type: ADME, organism-based; conditions: in vivo; summary of the method: as §3
[22] = (§6) Cytotoxicity against human MCF-10A cells assessed as inhibition of cell growth incubated for 72 hrs by Hoechst 33342/propidium iodide staining based fluorescence analysis; assay type: toxicity; conditions: human, MCF-10A cells
[23] = test system: WSU-HN30; assay: Antiproliferative activity against human WSU-HN30 cells assessed as suppression of cell growth incubated for 24 to 72 hrs by CCK-8 assay; assay type: functional, cell-based; conditions: dose 10-300 µM, time 24-72 hrs; summary of the method: as §1
[24] = Antiproliferative activity against human BNC3 cells assessed as inhibition of cell growth incubated for 72 hrs by CCK-8 assay; assay type: functional, cell-based; conditions: BNC3, 72 h; summary of the method: as §5
[25] = Volume of distribution in CD-1 mouse plasma at 2.5 mg/kg, iv measured for 24 hrs by LC-MS/MS analysis; assay type: ADME, organism-based; conditions: in vivo; summary of the method: as §4
[26] = Bioavailability in CD-1 mouse plasma at 2.5 mg/kg, ip measured for 24 hrs by LC-MS/MS analysis; assay type: ADME, organism-based; conditions: in vivo; summary of the method: as §4
[27] = Clearance in CD-1 mouse plasma at 2.5 mg/kg, iv measured for 24 hrs by LC-MS/MS analysis relative to hepatic blood flow; assay type: ADME, organism-based; conditions: in vivo; summary of the method: as §4
[28] = test system: WSU-HN31; assay: Antiproliferative activity against human WSU-HN31 cells assessed as suppression of cell growth incubated for 24 to 72 hrs by CCK-8 assay; assay type: functional, cell-based; conditions: dose 10-300 µM, time 24-72 hrs; summary of the method: as §1
[29] = Antiproliferative activity against human WSU-HN30 cells assessed as inhibition of cell growth incubated for 72 hrs by CCK-8 assay; assay type: functional, cell-based; conditions: WSU-HN30, 72 h; summary of the method: as §1
[30] = AUC (0 to infinity) in CD-1 mouse liver at 2.5 mg/kg, ip measured for 24 hrs by LC-MS/MS analysis; assay type: ADME, organism-based; parameters: time 24 hrs, dose 2.5 mg/kg, route ip; conditions: in vivo; summary of the method: as §3
[31] = Terminal half life in CD-1 mouse plasma at 2.5 mg/kg, iv measured for 24 hrs by LC-MS/MS analysis; assay type: ADME, organism-based; conditions: in vivo; summary of the method: as §4
[32] = test system: MCF-10A; assay: as §2; assay type: toxicity; conditions: mcf-10a
[33] = test system: MDA-MB-231; assay: Antiproliferative activity against human MDA-MB-231 cells assessed as inhibition of cell growth incubated for 72 hrs by Hoechst 33342/propidium iodide staining based fluorescence analysis; assay type: functional; conditions: MDA-MB-231, 72 h
[34] = test system: SK-BR-3; assay: Antiproliferative activity against human SK-BR-3 cells assessed as inhibition of cell growth incubated for 72 hrs by Hoechst 33342/propidium iodide staining based fluorescence analysis; assay type: functional; conditions: SK-BR-3, 72 h
[35] = test system: MCF-10A; assay: as §6; assay type: toxicity; conditions: mcf-10a
[36] = test system: MCF7; assay: Antiproliferative activity against human MCF7 cells assessed as inhibition of cell growth incubated for 72 hrs by Hoechst 33342/propidium iodide staining based fluorescence analysis; assay type: functional; conditions: MCF7, 72 h
[37] = test system: MCF7; assay: Antiproliferative activity against human MCF7 cells assessed as inhibition of cell growth incubated for 24 hrs by Hoechst 33342/propidium iodide staining based fluorescence analysis; assay type: functional; conditions: MCF7, 24 h
[38] = Stability in mouse liver microsomes assessed as drug degradation; assay type: ADME, Microsome
[39] = Stability in mouse plasma assessed as drug degradation; assay type: ADME, cell-free

Structure (SMILES): C=C(C[C@H](N)C(=O)O)C(=O)NCc1ccc(F)cc1
- IC50 [1]: 196 µM
- IC50 at 24 h [2]: > 1000 µM
- Cmax [3]: 7291 ng/g
- Cmax [4]: 3016 ng/mL
- Activity [5]: Dose-Dependent Effect
- Cmax [6]: 1543 ng/mL
- AUC [7]: 21944 ng·h/g
- Tmax [8]: 30 min
- Cmax [9]: 17681 ng/g
- AUC(0-inf) [10]: 967 ng·h/mL
- AUC(0-inf) [11]: 1460 ng·h/mL
- t1/2(app) [12]: 25.8 min
- Activity [13]: Dose-Dependent Effect
- IC50 [14]: 189 µM
- Tmax [15]: 7.2 min
- Tmax [16]: 60 min
- AUC [17]: 44 ng·h/g
- Tmax [18]: 30 min
- Tmax [19]: 13.2 min
- t1/2(app) [20]: 25.8 min
- t1/2(app) [21]: 27.6 min
- IC50 at 72 h [22]: > 1000 µM
- Activity [23]: Dose-Dependent Effect
- IC50 [24]: 169 µM
- Vd [25]: 4.6 L/kg
- F [26]: 66%
- CL [27]: 31%
- Activity [28]: Dose-Dependent Effect
- IC50 [29]: 102 µM
- AUC [30]: 10596 ng·h/g
- beta t1/2 [31]: 48 min

Structure (SMILES): CC/C(=C(\c1ccccc1)c1ccc(OCCN(C)C)cc1)c1ccccc1 [TAMOXIFEN]
- IC50 [32]: > 1000 µM
- IC50 [33]: < 1000 µM
- IC50 [34]: < 1000 µM
- IC50 [35]: > 1000 µM
- IC50 [36]: < 1000 µM

Structure (SMILES): O=C(c1cc(Cc2n[nH]c(=O)c3ccccc23)ccc1F)N1CCN(C(=O)C2CC2)CC1 [OLAPARIB]
- IC50 [32]: > 1000 µM
- IC50 [33]: < 1000 µM
- IC50 [34]: < 1000 µM
- IC50 at 72 h [22]: > 1000 µM
- IC50 [36]: < 1000 µM
- IC50 [37]: > 1000 µM

Structure (SMILES): C=C(C[C@H](NC(=O)OC(C)(C)C)C(=O)OC(C)(C)C)C(=O)Nc1ccc(F)cc1
- IC50 [33]: < 1000 µM
- IC50 [34]: < 1000 µM
- IC50 [35]: < 1000 µM
- IC50 [36]: > 1000 µM

Structure (SMILES): NCc1ccc(F)cc1
- Stability [38]: Unstable
- Stability [39]: Unstable

Structure (SMILES): C=C(C[C@H](N)C(=O)O)C(=O)Nc1ccccc1
- IC50 [1]: 199 µM
- IC50 at 24 h [2]: > 1000 µM
- Activity [5]: Dose-Dependent Effect
- Activity [13]: Dose-Dependent Effect
- IC50 [14]: 210 µM
- IC50 at 72 h [22]: > 1000 µM
- Activity [23]: Dose-Dependent Effect
- IC50 [24]: 218 µM
- IC50 [37]: > 1000 µM
- Activity [28]: Dose-Dependent Effect
- IC50 [29]: 92.9 µM

Structure (SMILES): C=C(C[C@H](N)C(=O)O)C(=O)NCc1ccccc1
- IC50 [1]: 199 µM
- IC50 at 24 h [2]: > 1000 µM
- Activity [5]: Dose-Dependent Effect
- Activity [13]: Dose-Dependent Effect
- IC50 [14]: 188 µM
- IC50 at 72 h [22]: > 1000 µM
- Activity [23]: Dose-Dependent Effect
- IC50 [24]: 171 µM
- IC50 [37]: > 1000 µM
- Activity [28]: Dose-Dependent Effect
- IC50 [29]: 119 µM

Structure (SMILES): C=C(C[C@H](N)C(=O)O)C(=O)Nc1ccc(F)cc1
- IC50 [1]: 202 µM
- IC50 at 24 h [2]: > 1000 µM
- Activity [5]: Dose-Dependent Effect
- Activity [13]: Dose-Dependent Effect
- IC50 [14]: 194 µM
- IC50 at 72 h [22]: > 1000 µM
- Activity [23]: Dose-Dependent Effect
- IC50 [24]: 182 µM
- Activity [28]: Dose-Dependent Effect
- IC50 [29]: 220 µM
